Results from ChEMBL document CHEMBL5376013, “Design, synthesis and biological evaluation of novel morpholinopyrimidine-5-carbonitrile derivatives as dual PI3K/mTOR inhibitors” (RSC Med Chem, 2024).

Tests used:
TK-10 = test: Antitumor activity against human TK-10 cells assessed as growth inhibition at 10 uM relative to control; assay type: functional; settings: read-out: GI
Procedure, shortened: (§1)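 Drug exposure 48 h at 37 °C, 5% CO2. Adherent cells fixed with cold TCA (10% final), suspension cells with TCA (16% final). Stained with 0.4% SRB in 1% acetic acid, dissolved in 10 mM Tris, A515. Growth relative to time-zero and untreated control.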

Malme-3M = test: Antitumor activity against human Malme-3M cells assessed as growth inhibition at 10 uM relative to control; assay type: functional; settings: read-out: GI
Procedure, shortened: (§2)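 After drug addition, plates were incubated 48 h at 37 °C under 5% CO2. Adherent cells were fixed with cold TCA (10% final, 60 min, 4 °C) and suspension cells with 16% final TCA. Staining used 0.4% SRB in 1% acetic acid, solubilized in 10 mM trizma, read at A515. Percent growth was calculated from time-zero, control and treated absorbances.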

SR [1] = test: Antitumor activity against human SR cells assessed as growth inhibition at 10 uM relative to control; assay type: functional; settings: read-out: GI; procedure, shortened: as §1
Hs-578T = test: Antitumor activity against human Hs-578T cells assessed as growth inhibition at 10 uM relative to control; assay type: functional; settings: read-out: GI; procedure, shortened: as §2
SR [2] = test: Induction of cell cycle arrest in human SR cells assessed as accumulation of cells at G2/M phase incubated for 24 hrs by PI staining based flow cytometry analysis (reference value: 8.57%); assay type: functional
SR [3] = test: Induction of cell cycle arrest in human SR cells assessed as cell debris incubated for 24 hrs by PI staining based flow cytometry analysis (reference value: 1.93%); assay type: functional
A549 = test: Antitumor activity against human A549 cells assessed as growth inhibition at 10 uM relative to control; assay type: functional; settings: read-out: GI; procedure, shortened: as §2
SR [4] = test: Induction of apoptosis in human SR cells assessed as early apoptotic cells incubated for 24 hrs by AnnexinV-FITC/propidium iodide staining based flow cytometry (Rvb =0.29%); assay type: functional
SR [5] = test: Induction of apoptosis in human SR cells assessed as late apoptotic cells incubated for 24 hrs by AnnexinV-FITC/propidium iodide staining based flow cytometry (Rvb =0.18%); assay type: functional
MCF7 = test: Antitumor activity against human MCF7 cells assessed as growth inhibition at 10 uM relative to control; assay type: functional; settings: read-out: GI; procedure, shortened: as §2
[6] = target: Phosphatidylinositol 4,5-bisphosphate 3-kinase catalytic subunit alpha isoform (Homo sapiens, UniProt P42336); test: Inhibition of PI3Kalpha (unknown origin)
Sequence of Phosphatidylinositol 4,5-bisphosphate 3-kinase catalytic subunit alpha isoform (P42336 whole entry, canonical isoform): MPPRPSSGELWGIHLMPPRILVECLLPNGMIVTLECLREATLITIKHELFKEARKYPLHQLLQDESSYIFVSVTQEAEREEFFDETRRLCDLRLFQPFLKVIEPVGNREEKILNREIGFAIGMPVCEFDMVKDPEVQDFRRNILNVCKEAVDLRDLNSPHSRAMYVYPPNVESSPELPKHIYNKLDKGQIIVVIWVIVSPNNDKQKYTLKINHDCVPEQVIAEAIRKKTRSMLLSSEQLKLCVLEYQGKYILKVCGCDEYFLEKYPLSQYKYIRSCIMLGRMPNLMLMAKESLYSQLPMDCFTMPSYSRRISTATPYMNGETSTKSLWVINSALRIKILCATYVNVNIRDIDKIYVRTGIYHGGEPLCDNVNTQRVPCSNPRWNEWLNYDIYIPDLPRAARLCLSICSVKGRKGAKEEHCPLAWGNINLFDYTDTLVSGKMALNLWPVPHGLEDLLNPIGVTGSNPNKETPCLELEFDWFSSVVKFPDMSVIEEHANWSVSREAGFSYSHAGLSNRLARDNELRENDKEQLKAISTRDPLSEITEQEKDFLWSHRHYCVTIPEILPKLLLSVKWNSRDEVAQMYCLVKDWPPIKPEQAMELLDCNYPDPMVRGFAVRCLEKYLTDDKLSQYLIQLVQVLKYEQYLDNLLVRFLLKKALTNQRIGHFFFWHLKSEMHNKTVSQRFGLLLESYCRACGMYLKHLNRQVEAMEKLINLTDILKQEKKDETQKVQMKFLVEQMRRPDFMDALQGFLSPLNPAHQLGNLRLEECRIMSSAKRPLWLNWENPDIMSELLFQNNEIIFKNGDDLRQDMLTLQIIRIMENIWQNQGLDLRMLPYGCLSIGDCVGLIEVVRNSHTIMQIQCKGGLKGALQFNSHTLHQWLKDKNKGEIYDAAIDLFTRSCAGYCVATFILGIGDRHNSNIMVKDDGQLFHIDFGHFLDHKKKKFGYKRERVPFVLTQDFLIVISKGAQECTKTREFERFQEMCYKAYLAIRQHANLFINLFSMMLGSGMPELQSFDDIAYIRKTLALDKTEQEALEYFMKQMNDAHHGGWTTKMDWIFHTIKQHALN
Procedure, shortened: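 Inhibitor preincubated 10 min before PIP2 substrate in kinase reaction buffer (25 µl final), 1 h reaction. Product detected by competition with biotinylated PIP3 for GRP1, with SA-HRP and TMB colour.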

NCI-H23 = test: Antitumor activity against human NCI-H23 cells assessed as growth inhibition at 10 uM relative to control; assay type: functional; settings: read-out: GI; procedure, shortened: as §2
SR [7] = test: Induction of cell cycle arrest in human SR cells assessed as cell aggregates incubated for 24 hrs by PI staining based flow cytometry analysis (reference value: 1.47%); assay type: functional
SNB-19 = test: Antitumor activity against human SNB-19 cells assessed as growth inhibition at 10 uM relative to control; assay type: functional; settings: read-out: GI; procedure, shortened: as §1
SR [8] = test: Induction of cell cycle arrest in human SR cells assessed as accumulation of cells at pre-G phase incubated for 24 hrs by PI staining based flow cytometry analysis (reference value: 1.39%); assay type: functional
CCRF-CEM = test: Antitumor activity against human CCRF-CEM cells assessed as growth inhibition at 10 uM relative to control; assay type: functional; settings: read-out: GI; procedure, shortened: as §2
OVCAR-5 = test: Antitumor activity against human OVCAR-5 cells assessed as growth inhibition at 10 uM relative to control; assay type: functional; settings: read-out: GI; procedure, shortened: as §2
NCI/ADR-RES = test: Antitumor activity against human NCI-ADR-RES cells assessed as growth inhibition at 10 uM relative to control; assay type: functional; settings: read-out: GI; procedure, shortened: as §2
RPMI-8226 = test: Antitumor activity against human RPMI-8226 cells assessed as growth inhibition at 10 uM relative to control; assay type: functional; settings: read-out: GI; procedure, shortened: as §2
[9] = Cytotoxicity against human PCS-800-011 cells assessed as inhibition of cell growth by MTT assay; assay type: toxicity, cell-based
HCC 2998 = test: Antitumor activity against human HCC 2998 cells assessed as growth inhibition at 10 uM relative to control; assay type: functional; settings: read-out: GI; procedure, shortened: as §2
SR [10] = test: Induction of apoptosis in human SR cells assessed as necrotic cells incubated for 24 hrs by AnnexinV-FITC/propidium iodide staining based flow cytometry (Rvb =0.92%); assay type: functional
SR [11] = test: Induction of cell cycle arrest in human SR cells assessed as accumulation of cells at G1 phase incubated for 24 hrs by PI staining based flow cytometry analysis (reference value: 53.01%); assay type: functional
SR [12] = test: cells; settings: Homo sapiens
SR [13] = test: Induction of cell cycle arrest in human SR cells assessed as accumulation of cells at S phase incubated for 24 hrs by PI staining based flow cytometry analysis (reference value: 38.42%); assay type: functional
K562 = test: Antitumor activity against human K562 cells assessed as growth inhibition at 10 uM relative to control; assay type: functional; settings: read-out: GI; procedure, shortened: as §2
[14] = target: T1, Serine/threonine-protein kinase mTOR (Homo sapiens, UniProt P42345); test: Inhibition of mTOR (unknown origin) incubated for 1 hr by ELISA analysis
Procedure, shortened: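 Glutathione-coated plate loaded with mTOR substrate (1 h, room temperature). mTOR with compound in 2X kinase assay buffer, 30 min at 30 °C, then stop solution. Phospho-p70S6K-T389 detected by primary antibody, then HRP conjugate (1 h each), TMB, A450 with 540 or 595 nm reference.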

[15] = target: T1, Serine/threonine-protein kinase mTOR; test: Inhibition of mTOR in human SR cells by Western blot analysis; assay type: cell-based

Row | SMILES | inhibition of growth at 10 µM (TK-10) [%] | inhibition of growth at 10 µM (Malme-3M) [%] | inhibition of growth at 10 µM (SR [1]) [%] | inhibition of growth at 10 µM (Hs-578T) [%] | Activity (SR [2]) [%] | Activity (SR [3]) [%] | inhibition of growth at 10 µM (A549) [%] | Activity (SR [4]) [%] | Activity (SR [5]) [%] | inhibition of growth at 10 µM (MCF7) [%] | IC50 [6] [nM] | inhibition of growth at 10 µM (NCI-H23) [%] | Activity (SR [7]) [%] | inhibition of growth at 10 µM (SNB-19) [%] | Activity (SR [8]) [%] | inhibition of growth at 10 µM (CCRF-CEM) [%] | inhibition of growth at 10 µM (OVCAR-5) [%] | inhibition of growth at 10 µM (NCI/ADR-RES) [%] | inhibition of growth at 10 µM (RPMI-8226) [%] | IC50 [9] [nM] | other results
1 | N#Cc1c(-c2ccc(Cl)cc2)nc(N/N=C/c2cccc(O)c2)nc1N1CCOCC1 | 21 | < 1 | 95.3 | 10.6 | 33.77 | 2.24 | 27.3 | 2.61 | 19.19 | < 39.9 | 1270 | < 1 | 1.61 | 13.1 | 31.4 | 63.8 | < 1 | 35.1 | 62.6 | 44500 | inhibition of growth at 10 µM (HCC 2998): < 1%; Activity (SR [10]): 9.61%; Activity (SR [11]): 39.28%; IC50 (SR [12]): 90 nM; Activity (SR [13]): 26.95%; inhibition of growth at 10 µM (K562): 54.9%; IC50 [14]: 2850 nM
2 | N#Cc1c(-c2ccc(Cl)cc2)nc(N/N=C/c2cccc(Cl)c2)nc1N1CCOCC1 | < 1 | < 1 | 91.3 | < 1 | 37.64 | 1.96 | 18.1 | 3.54 | 27.96 | < 14.1 | 170 | < 1 | 1.51 | < 1 | 44.26 | 27.5 | < 1 | 10.8 | 35 | 17500 | IC50 [15]: 103 nM; inhibition of growth at 10 µM (HCC 2998): < 1%; Activity (SR [10]): 12.76%; Activity (SR [11]): 32.95%; IC50 (SR [12]): 100 nM; Activity (SR [13]): 29.41%; inhibition of growth at 10 µM (K562): 64.9%; IC50 [14]: 830 nM
